Our source for the IC50, Activity and Ki values is ChEMBL document CHEMBL1148024, “Novel inhibitors of fatty acid amide hydrolase” (Bioorg Med Chem Lett, 2007).

The source made the active and inactive calls. The rule behind the calls is not given here.

In assay [1] the target is T1, Fatty-acid amide hydrolase 1 (Homo sapiens, UniProt O00519).
T1 sequence (O00519 whole entry): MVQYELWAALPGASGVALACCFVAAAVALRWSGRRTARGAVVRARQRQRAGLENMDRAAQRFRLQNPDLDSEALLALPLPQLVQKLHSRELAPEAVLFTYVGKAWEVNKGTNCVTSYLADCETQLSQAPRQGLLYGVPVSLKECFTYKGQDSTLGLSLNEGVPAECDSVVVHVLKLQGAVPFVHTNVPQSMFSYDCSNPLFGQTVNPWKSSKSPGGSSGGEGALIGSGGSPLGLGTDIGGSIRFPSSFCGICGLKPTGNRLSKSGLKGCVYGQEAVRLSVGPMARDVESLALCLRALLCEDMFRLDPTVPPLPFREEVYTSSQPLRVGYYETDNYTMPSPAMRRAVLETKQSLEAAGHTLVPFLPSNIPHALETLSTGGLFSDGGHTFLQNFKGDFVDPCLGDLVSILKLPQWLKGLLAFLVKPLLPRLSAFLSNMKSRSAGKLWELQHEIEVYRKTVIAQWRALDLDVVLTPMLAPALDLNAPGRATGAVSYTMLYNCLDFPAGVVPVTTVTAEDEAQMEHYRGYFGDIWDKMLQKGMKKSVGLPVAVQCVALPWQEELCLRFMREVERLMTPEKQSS
In words: Inhibition of human FAAH expressed in H4 cells. The assay is classed as cell-based. The essentials: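 Enzyme source: crude membrane homogenates from H4 cells transfected with human FAAH. Activity measured by a modified Omeir et al. method. IC50 taken from a four-parameter logistic fit of dose–response curves.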

The subject of assay [2] is Rattus norvegicus. The assay is described as follows: Antinociceptive effect in rat at 10 mg/kg, iv by thermal escape test. It counts as functional, organism-based. Also noted: dose 10 mg/kg. The essentials:
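Rats were dosed iv with test compound at 0.1, 1 and 10 mg/kg, 15 min before exogenous anandamide (1 mg/kg, iv). Antinociception was read in the Hargreaves thermal escape test from 3 to 30 min after anandamide.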

The test system of assay [3] is Rattus norvegicus. The assay is described as follows: Antinociceptive effect in rat persistent pain model assessed as suppression of formalin-induced paw flinches at 20 mg/kg, iv relative to control. The assay is classed as functional, organism-based. Also noted: dose 20 mg/kg.
Assay [4] deals with Rattus norvegicus. In words: Antinociceptive effect in rat persistent pain model assessed as suppression of formalin-induced paw flinches at 20 mg/kg, iv in presence of SR-141716A. Also on record: dose 20 mg/kg. It counts as functional, organism-based. The essentials: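 CB1 antagonist SR141716A was given ip at 3 or 10 mg/kg at -30 min. Test compound (20 mg/kg) followed iv via jugular catheter at -15 min, then subcutaneous paw formalin at 0 min. Paw-flinch frequency was scored in Phase I (acute) and Phase II (persistent). Groups were compared with vehicle by Dunnett's test.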

Assay [5] relates to Rattus norvegicus. The assay is described as follows: Effect on neuropathic pain in rat chung model assessed as reversal of tactile allodynia at 20 mg/kg, iv. It counts as functional, organism-based. Also noted: dose 20 mg/kg.
Assay [6] has as its target T2, Cytosolic phospholipase A2 (Homo sapiens, UniProt P47712).
T2 sequence (P47712 whole entry): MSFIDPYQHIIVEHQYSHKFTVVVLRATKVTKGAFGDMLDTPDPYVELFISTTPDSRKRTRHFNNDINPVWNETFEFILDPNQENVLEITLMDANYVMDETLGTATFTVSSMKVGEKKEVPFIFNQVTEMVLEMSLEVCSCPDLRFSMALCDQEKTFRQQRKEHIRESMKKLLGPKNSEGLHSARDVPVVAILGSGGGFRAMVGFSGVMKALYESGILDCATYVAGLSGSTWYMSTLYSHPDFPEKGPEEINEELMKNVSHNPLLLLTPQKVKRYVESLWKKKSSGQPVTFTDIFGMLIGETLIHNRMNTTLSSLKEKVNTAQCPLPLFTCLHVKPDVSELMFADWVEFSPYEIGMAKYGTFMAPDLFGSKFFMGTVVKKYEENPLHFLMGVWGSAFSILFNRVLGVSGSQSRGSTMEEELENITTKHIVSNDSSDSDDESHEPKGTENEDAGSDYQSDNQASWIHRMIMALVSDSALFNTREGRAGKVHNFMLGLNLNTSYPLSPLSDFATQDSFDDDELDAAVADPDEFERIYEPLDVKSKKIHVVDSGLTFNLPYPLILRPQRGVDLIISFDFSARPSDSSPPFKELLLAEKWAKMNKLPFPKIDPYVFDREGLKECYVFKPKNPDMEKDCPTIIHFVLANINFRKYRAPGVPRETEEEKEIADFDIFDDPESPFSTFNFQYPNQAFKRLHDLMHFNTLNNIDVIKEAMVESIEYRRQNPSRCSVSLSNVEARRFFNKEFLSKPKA
In words: Inhibition of cPLA2 activity.

The target in assay [7] is Cannabinoid receptor 1 (Homo sapiens, UniProt P21554). In words: Displacement of [3H]CP-55940 from CB1 receptor expressed in HEK cells. It counts as cell-based, HEK293. A general note: Loss of bound radioactivity is the signal in a displacement assay; it reports binding, not function.
Assay [8] deals with Cannabinoid receptor 2 (Homo sapiens, UniProt P34972). The assay is described as follows: Displacement of [3H]CP-55940 from CB2 receptor expressed in CHO cells. It counts as cell-based.
Cannabinoid receptor 2, sequence (P34972 whole entry): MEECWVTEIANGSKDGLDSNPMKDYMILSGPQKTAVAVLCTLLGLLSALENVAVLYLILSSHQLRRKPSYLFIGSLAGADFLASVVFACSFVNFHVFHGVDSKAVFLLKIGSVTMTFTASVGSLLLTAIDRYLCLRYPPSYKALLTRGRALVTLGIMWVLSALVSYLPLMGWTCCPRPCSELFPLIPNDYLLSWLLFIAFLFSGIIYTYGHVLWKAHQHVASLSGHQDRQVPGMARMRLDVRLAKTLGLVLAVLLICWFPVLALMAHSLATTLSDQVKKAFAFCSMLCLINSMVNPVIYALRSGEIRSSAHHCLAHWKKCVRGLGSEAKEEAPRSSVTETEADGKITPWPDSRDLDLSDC

Cannabinoid receptor 1, sequence (P21554 whole entry): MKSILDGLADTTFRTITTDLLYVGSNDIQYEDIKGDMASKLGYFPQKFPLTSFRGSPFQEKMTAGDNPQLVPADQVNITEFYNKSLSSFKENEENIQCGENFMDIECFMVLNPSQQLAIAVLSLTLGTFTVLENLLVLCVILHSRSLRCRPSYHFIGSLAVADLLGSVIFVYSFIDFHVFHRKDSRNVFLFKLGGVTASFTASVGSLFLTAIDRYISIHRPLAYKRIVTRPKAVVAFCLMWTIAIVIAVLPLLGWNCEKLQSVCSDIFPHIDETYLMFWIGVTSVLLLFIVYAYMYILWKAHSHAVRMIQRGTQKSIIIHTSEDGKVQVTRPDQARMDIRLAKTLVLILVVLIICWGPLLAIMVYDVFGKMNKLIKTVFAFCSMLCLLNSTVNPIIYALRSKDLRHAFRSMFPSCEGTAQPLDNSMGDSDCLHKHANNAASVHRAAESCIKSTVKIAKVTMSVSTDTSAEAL

Turning to `CCOC(=O)CCCCOc1ccc(-n2cnc(-c3ccccc3)c2-c2ccccc2)cc1`, the concentration for half-maximal inhibition (IC50) in assay [1] is above 10000 nM. On the same count and under the same terms, under `Cc1nc(-c2ccccc2)c(-c2ccccc2)n1CCCCCC(C)NC(=O)Oc1ccccc1F` (centres undefined) stands 4.2 nM. Consider `CNC(=O)NCCCCCCn1c(C)nc(-c2ccccc2)c1-c1ccccc1`, for which, in assay [1], the 50% inhibitory concentration (IC50) is above 10000 nM. In assay [1], `CCOC(=O)CCCCCCn1c(C)nc(-c2ccc(F)cc2)c1-c1ccc(F)cc1` came in with a concentration for half-maximal inhibition (IC50) of 64 nM. Still for that read-out and setting: to `CCOC(=O)CCCCCCn1c(CC)nc(-c2ccccc2)c1-c1ccccc1` belongs 11 nM; to `COC(=O)COc1ccc(-n2cnc(-c3ccccc3)c2-c2ccccc2)cc1`, 670 nM. In the case of `COC(=O)COc1cccc(-n2cnc(-c3ccccc3)c2-c2ccccc2)c1`, in assay [1], the IC50 is 6500 nM.

In turn, `CCOC(=O)CC(C)CCCCCn1c(C)nc(-c2ccccc2)c1-c1ccccc1` (centres undefined) showed an IC50 in assay [1] of 130 nM. In assay [1], `Cc1nc(-c2ccccc2)c(-c2ccccc2)n1CCCCCCNC(=O)Nc1ccccc1` showed an IC50 of 10000 nM. Consider `CCc1nc(-c2ccccc2)c(-c2ccccc2)n1CCCCCCCC(=O)OC`, for which the IC50 in assay [1] stood at 31 nM. This IC50 lies about 320-fold lower than the previous one. In assay [1], `CCCN(CCCCCCn1c(C)nc(-c2ccccc2)c1-c1ccccc1)C(=O)Oc1ccccc1F` yielded an IC50 above 100000 nM. As to `CCOC(=O)CC(CC)CCCCCn1c(C)nc(-c2ccccc2)c1-c1ccccc1` (centres undefined), in assay [1], the half-maximal inhibitory concentration (IC50) turned out to be 9900 nM. In other words, the single-digit micromolar range. Still for that read-out and setting: under `CCOC(=O)CCCOc1cccc(-n2cnc(-c3ccccc3)c2-c2ccccc2)c1` stands 91 nM.

The compound `Cc1nc(-c2ccc(F)cc2)c(-c2ccc(F)cc2)n1CCCCCCNC(=O)Oc1ccccc1F` displayed an IC50 in assay [1] of 10 nM. This IC50 is about 9.1-fold lower than that of the compound before. In assay [1], `Cc1nc(-c2ccccc2)c(-c2ccccc2)n1CCCCCCNC(=O)Oc1ccccc1` showed an IC50 of 5.3 nM. This IC50 is about 1.9-fold lower than that of the compound before. Regarding `Cc1nc(-c2ccc(F)cc2)c(-c2ccc(F)cc2)n1CCCCCCNC(=O)Oc1c(F)cccc1F`, the IC50 in assay [1] came to 24 nM.

On to `Cc1nc(-c2ccccc2)c(-c2ccccc2)n1CCCCCC(NC(=O)Oc1ccccc1F)c1ccccc1` (centres undefined), for which 110 nM corresponded to half-maximal inhibition in assay [1] (IC50).

For `CCC(CCCCCn1c(C)nc(-c2ccccc2)c1-c1ccccc1)NC(=O)Oc1ccccc1F` (centres undefined), half-maximal inhibition in assay [1] (IC50) was put at 30 nM. The same measure, in the same setting: to `Cc1nc(-c2ccccc2)c(-c2ccccc2)n1CCCCCC(NC(=O)Oc1ccccc1F)C(C)C` (centres undefined) belongs 250 nM.

For the compound `CCOC(=O)CC(CCCCCn1c(C)nc(-c2ccccc2)c1-c1ccccc1)C(C)C` (centres undefined), the half-inhibitory concentration (IC50) in assay [1] is above 100000 nM. Take `CCCCC/C=C\C/C=C\C/C=C\C/C=C\CCCC(=O)NCCO`: the result in assay [2] was inactive. `CNC(=O)CCCCCCn1c(C)nc(-c2ccccc2)c1-c1ccccc1` returned an IC50 in assay [1] of 1700 nM. Still for that read-out and setting: to `CCOC(=O)CCCOc1ccc(-n2cnc(-c3ccccc3)c2-c2ccccc2)cc1` belongs 64 nM. With `Cc1nc(-c2ccccc2)c(-c2ccccc2)n1CCCCCCNC(=O)Oc1ccccc1F`, the 50% inhibitory concentration (IC50) in assay [1] was 2 nM. Moreover, the outcome in assay [2] and in assay [4] was inactive. The result in assay [3] and in assay [5] was Active. Also, the figures for the inhibition constant Ki in assay [6], in assay [7] and in assay [8] were 15000 nM, 23000 nM and 28000 nM, respectively. `CCN(CCCCCCn1c(C)nc(-c2ccccc2)c1-c1ccccc1)C(=O)Oc1ccccc1F`: in assay [1], the IC50 was above 100000 nM. `Cc1nc(-c2ccccc2)c(-c2ccccc2)n1CCCCCCC(=O)N(C)C` gave a half-maximal inhibitory concentration (IC50) in assay [1] of 970 nM. In other words, the sub-micromolar range. Still for that read-out and setting: under `CCOC(=O)CCCCCn1c(CC)nc(-c2ccccc2)c1-c1ccccc1` stands 32 nM.

A word on the IC50: it is the concentration that gives 50% inhibition. Higher therefore signals lower potency. Broadly, the Ki is a measure of affinity in units of concentration, obtained from inhibition or displacement. Read a low Ki as tighter binding.
